Laboratory results published in the EternaBench riboswitch data.

Test system: MS2 coat protein
Assay: apparent Kd, MS2 coat protein; higher = weaker binding; RNA-MaP array; FMN 200 µM where present
In short: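 The titrant was SNAP-549-labelled MS2 coat protein, run from 0.7 or 1.5 nM in doubling steps to 3 µM. It was applied to designs transcribed by stalled E. coli RNA polymerase on Illumina sequencing-chip clusters, without ligand first and then with constant ligand, in 100 mM Tris-HCl pH 7.5, 80 mM KCl, 4 mM MgCl2, BSA, DTT, yeast tRNA and Tween-20. The apparent Kd is the median of filtered per-cluster binding-curve fits, with green signal normalised to red-channel RNA signal and control-cluster median Fmax.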

[1] = designed as: ON switch for flavin mononucleotide, no ligand
[2] = ligand present: flavin mononucleotide, designed as: ON switch for flavin mononucleotide
[3] = designed as: OFF switch for flavin mononucleotide, no ligand
[4] = ligand present: flavin mononucleotide, designed as: OFF switch for flavin mononucleotide

| Sequence | apparent Kd [1] | apparent Kd [2] | apparent Kd [3] | apparent Kd [4] |
| --- | --- | --- | --- | --- |
| UUACCUUAUGAGAAGGCGAUCAUGAAACAUGAUCGAGGAUAUCAUGUAAACAUGAGGAUCACCCAUGUAUGGGUAUUAUGGUAA | 0.213 µM | 0.0285 µM | – | – |
| UUACUAUCACAGAAGGCUGGAUAGUAUAUAGACGGAGGAUAUGUGACAUGAGGAUCACCCAUGUUUCACCGACAUGAGGAUCAA | – | – | 0.0225 µM | 0.0541 µM |
| UUACUAUUGCAGAAGGCUCAAUAAUAUAUAAAGGGAGGAUAUGCAACAUGAGGAUCACCCAUGUUUCACCCAUAUGAGGAUCAC | – | – | 0.00951 µM | 0.013 µM |
| UUACUCAUGUAAGGAUAUGCAGUCGUUUCGGCUGCAGAAGGUACUAUAAUACAUGAGGAUCACCCAUGUCUUUUUAAUUUUUAC | 0.112 µM | 0.041 µM | – | – |
| UUAGGAUCAGGAUAUGAUGUUUUAAACAUGAGGAUCACCCAUGUAGAUCCUGAUUCAACAUCAGAAGGGAUAAUUU | – | – | – | 0.0215 µM |
| UUAUAAAGAGUGAGGAUAUGCUGGUCCAUGGAUCAGCAGAAGGCACAUGAGGAUCACCCAUGUAAAAUAAUAUU | – | – | 0.0183 µM | 0.0376 µM |
| UUAUACGCUGAGGAUAUCAUCACUGAGAGGUGAUGAGAAGGCGGUACAUGAGGAUCACCCAUGUCUAUGGGCAG | – | – | 0.291 µM | 0.418 µM |
| UUAUACGUUGAGGAUAUGCGAUUUAGUAUAGUUGUAGAAGGCGAUACAUGAGGAUCACCCAUGUUUAUGGGCAU | – | – | 0.328 µM | 0.257 µM |
| UUAUAUAGUGUGAGGAUAUGCUGGUCCUUGGAUCAGCAGAAGGCACAUGAGGAUCACCCAUGUAAUAUAUUAUU | – | – | 0.0671 µM | 0.156 µM |
| UUAUGAGCGAUAGGAUAUACUGAGAUUGAAUGGGUAGAAGGAUCGAUCGUGUGGAAGACAUGAGGAUCACCCAUGUUACGGGCC | 0.056 µM | 0.166 µM | – | – |
| UUAUGCUGAGAGAAGGUUCAAACUACAUAUUGCGCACAUGAGGAUCACCCAUGUUGGUGAAUAAGAAAGGAUAUUUUACUGUAU | – | – | 0.0632 µM | 0.0431 µM |
| UUAUGCUUAGAGAAGGUUCAAACUACAUAUUGCGCACAUGAGGAUCACCCAUGUUGGUGAAUAAGAAAGGAUAUUUGACUGUGC | – | – | 0.245 µM | 0.171 µM |
| UUAUGUUUUGUAGGAUAUCAUUAGAUUUGUAAUUUAAUUGUAAUUUAGAUAUGAGAAGGACAUUUACAUGAGGAUCACCCAUGU | – | – | 0.0161 µM | 0.0115 µM |
| UUAUGUUUUGUAGGAUAUCAUUAGUUAUGUAUUAUAAUUGAAAUUUUGUUAUGAGAAGGACAUUUACAUGAGGAUCACCCAUGU | – | – | 0.0139 µM | 0.0099 µM |
| UUAUUAUAUGUAGGAUAUGCAUAUUAUUAUUAUGCAGAAGGACAUGAGGAUCACCCAUGUAUAUUGUUAUUAUAUAUUAUAUAU | – | – | 0.0255 µM | 0.037 µM |
| UUAUUAUAUGUAGGAUAUGCGUAUUAUUGUUAUGCAGAAGGACAUGAGGAUCACCCAUGUAUAUUAUUGUUAUGUAUUAUAUAU | – | – | 0.0305 µM | 0.0693 µM |
| UUAUUAUAUGUAGGAUAUGUAUAUUAUUAUUGUGCAGAAGGACAUGAGGAUCACCCAUGUAUAUUAUUAUUAUAUAUUAUAUAU | – | – | 0.0214 µM | 0.0171 µM |
| UUAUUGUGAGGAUAUCCAAUAUAUGACAUGAGGAUCACCCAUGUUUCCACUCGUACCUCCGGAGAAGGCACUUAUU | – | – | 0.0327 µM | 0.0294 µM |
| UUAUUUAGGUAGGAUAUCGAUAUCAAUCCCUAUCGAGAAGGGUCUACAUGAGGAUCACCCAUGUUAGCAUGUUU | – | – | 0.0212 µM | 0.0192 µM |
| UUAUUUAGGUAGGAUAUCGAUAUUAAUCCCUAUCGAGAAGGGUCUACAUGAGGAUCACCCAUGUUAGCAUGUUU | – | – | 0.0215 µM | 0.0213 µM |
| UUAUUUAGUGUGAGGAUAUGCUGGUCCAUAGAUCAGCAGAAGGCACAUGAGGAUCACCCAUGUAAUAUAUUAAU | – | – | 0.0265 µM | 0.202 µM |
| UUAUUUAUACAAGGAUAUCAAUUAUAUACAAAUCCAACAUGAGGAUCACCCAUGUUUUAUUUUUUUGAGAAGGUGUAUUGUCAG | 0.0328 µM | 0.032 µM | – | – |
| UUAUUUAUGUAAGGAUAUCGAUUAUAUACACAUCCUACAUGAGGAUCACCCAUGUUUUAUUUUUUCGAGAAGGUACAUUGUCGG | 0.0517 µM | 0.0474 µM | – | – |
| UUCAAAUUCGUAGGAUAUGUAUAUAAUUUCUACAUGAGGAUCACCCAUGUUACCAUUUUUUAGUGACAGAAGGACGUAAUCUAA | 0.211 µM | 0.0476 µM | – | – |
| UUCAGACAUGAGGAUCACCCAUGUGAGGAUAUGAUGCAGCAGUGGUCUACGCUGUGCAUCAGAAGGCACAUGUG | – | – | 0.14 µM | 0.0327 µM |
| UUCAUCAGUGAAGGAUAUCUAUGUCCAACAUGAGGAUCACCCAUGUUGAGGAUUACCUAUGUGUAGGAGAAGGUCAAUAUAACU | 0.00679 µM | 0.0061 µM | – | – |
| UUCAUGUGAGGAUAUGCGGCGCCAGGCGAGCCUGGCACUGAGCAGAAGGCACAUGAGGAUCACCCAUGUGCUCC | – | – | 0.0335 µM | 0.0735 µM |
| UUCCUCGUUGUGAGGAUAUCGUCCGGGUUUUGUUACGAGAAGGCACAUGAGGAUCACCCAUGUUACUUGAUGUU | – | – | 0.019 µM | 0.064 µM |

| Sequence | apparent Kd [1] | apparent Kd [2] | apparent Kd [3] | apparent Kd [4] |
| --- | --- | --- | --- | --- |
| UUCCUCUUUGUGAGGAUAUCGUCCGUUUUUUGUUACGAGAAGGCACAUGAGGAUCACCCAUGUUUUUUGUUUUU | – | – | 0.0204 µM | 0.0683 µM |
| UUCGAAUUGUAGGAUAUUUUGCCCGAUUGGGCGGGAGAAGGGCAGACAUGAGGAUCACCCAUGUGUCAGGCAGU | – | – | 0.0408 µM | 0.0405 µM |
| UUCGGCGCAGGAUAUGCGGUUCUGUGUUGAAUCGGCGCGGGACAUGAGGAUCACCCAUGUAGAAGGGUGUUGGG | – | – | 0.361 µM | 0.287 µM |
| UUCGUGCUGCUUUGCUGUACGAGUACAUGAGGAUCACCCAUGUAGGAUAUGGACAUGAGGAUCACCCAGAAGGAUAUGUGUUGC | – | – | 0.113 µM | 0.141 µM |
| UUCGUGUAAGGAUAUACGACUCAUCCCAAUGGGACGAGCACGUAGAAGGUACAUGAGGAUCACCCAUGUGCUCC | – | – | 0.0271 µM | 0.155 µM |
| UUCGUGUGACAGAAGGGUCUUUCGGGCUGGGAGGCAGGAUAUGUGACAUGAGGAUCACCCAUGUUGGUAUCGUCUGUGUGUACG | – | – | 0.00615 µM | 0.0128 µM |
| UUCUUACAUGAGGAUCACCCAUGUCAGGAUAUCUCCACACUGCGCUUGCGCAGUGUAUAGAGAAGGGACAGGCU | – | – | 0.0494 µM | 0.0475 µM |
| UUCUUACAUGAGGAUCACCCAUGUCAGGAUAUCUCCUCACUGCGCUUGCGCAGUGGAUAGAGAAGGGACAGGCU | – | – | 0.0568 µM | 0.0501 µM |
| UUCUUACAUGAGGAUCACCCAUGUGUUGUCGUGGGAGGAUAUCCUUGUUCGGUGGCGUUGGGAGAAGGCCUAUGUU | 0.0393 µM | 0.0732 µM | – | – |
| UUCUUGGCAGGAUAUGCUUUUUUAGACAUGAGGAUCACCCAUGUGAUUAUUUUUGGUUUUGCAGAAGGGCCUUAAU | – | – | 0.0654 µM | 0.0872 µM |
| UUGAUACAUACCUCCAUAAACAUGAGGAUCACCCAUGUAAGUGAGGAUAUAGAUUGUUUAGUAUACUAGAAGGCACUUAGAUAU | – | – | 0.0131 µM | 0.0119 µM |
| UUGCGGGAUUGAGGAUAUUGAGUACAUAUGUUUAACAUGAGGAUCACCCAUGUGGGUUGCGGUAUCGAGAAGGUAACUUACUAC | 0.0958 µM | 0.104 µM | – | – |
| UUGGACGUCGUAGGAUAUAUAGGAUAUUCCUACAUGAGGAUCACCCAUGUUGACAUGGAAGAAGGACAGAAGGACGAUGUCCAU | 0.0271 µM | 0.00975 µM | – | – |
| UUGGACGUCGUAGGAUAUGGAGGAUAUUCCUACAUGAGGAUCACCCAUGUUGACAUGGAAGAAGGACAGAAGGACGAUGUCCAU | 0.0101 µM | 0.00414 µM | – | – |
| UUGGACGUCGUAGGAUAUGUAGGAUAUUCAUACAUGAGGAUCACCCAUGUUGACAUGGAAGAAGGACAGAAGGACGAUGUCCAU | 0.00863 µM | 0.00456 µM | – | – |
| UUGGACGUCGUAGGAUAUGUAGGAUAUUCCUACAUGAGGAUCACCCAUGUUGACAUGGAAGAAGGACAGAAGCACGAUGUCCAU | 0.199 µM | 0.00535 µM | – | – |
| UUGGACGUCGUAGGAUAUGUAGGAUAUUCCUACAUGAGGAUCACCCAUGUUGACAUGGAAGAAGGACAGAAGGACCAUGUCCAU | 0.451 µM | 0.0148 µM | – | – |
| UUGGACGUCGUAGGAUAUGUAGGAUAUUCCUACAUGAGGAUCACCCAUGUUGACAUGGAAGAAGGACAGAAGGACGAGGUCCAU | 0.241 µM | 0.00493 µM | – | – |
| UUGGACGUCGUAGGAUAUGUAGGAUAUUCCUACAUGAGGAUCACCCAUGUUGACAUGGAAGAAGGACAGAAGGACGAUGUCCAU | 0.566 µM | 0.0142 µM | – | – |
| UUGGACGUCGUAGGAUAUGUAGGAUAUUCCUACAUGAGGAUCACCCAUGUUGACAUGGAAGAAGGACAGAAGGACGGUGUCCAU | 0.241 µM | 0.00454 µM | – | – |
| UUGGACGUCGUAGGAUAUGUAGGAUAUUCCUACAUGAGGAUCACCCAUGUUGACAUGGAAGAAGGACAGAAGGAGGAUGUCCAU | 0.303 µM | 0.00718 µM | – | – |
| UUGGACGUCGUAGGAUAUGUAGGAUAUUCCUACAUGAGGAUCACCCAUGUUGACAUGGAAGAAGGACAGAAGUACGAUGUCCAU | – | 0.0056 µM | – | – |
| UUGGACGUCGUAGGAUAUGUAGGAUAUUCCUACAUGAGGAUCACCCAUGUUGACAUGGAAGAAGGACAGAAUGACGAUGUCCAU | 0.374 µM | 0.00551 µM | – | – |
| UUGGACGUCGUAGGAUAUGUAGGAUAUUCCUACAUGAGGAUCACCCAUGUUGACAUGGAAGAAGUACAGAAGGACGAUGUCCAU | 0.0159 µM | 0.0045 µM | – | – |
| UUGGACGUCGUAGGAUAUGUAGGAUAUUCCUACAUGAGGAUCACCCAUGUUGACAUGGAAUAAGGACAGAAGGACGAUGUCCAU | 0.0234 µM | 0.00528 µM | – | – |
| UUGGACGUCGUAGGAUAUGUAGGAUAUUCCUACAUGAGGAUCACCCAUGUUGACAUGGCAGAAGGACAGAAGGACGAUGUCCAU | 0.938 µM | 0.129 µM | – | – |
| UUGGACGUCGUAGGAUAUGUAGGAUAUUGCUACAUGAGGAUCACCCAUGUUGACAUGGAAGAAGGACAGAAGGACGAUGUCCAU | 0.0438 µM | 0.00559 µM | – | – |
